MLL AF4-AF9 inh = blocks AF4 peptide binding to human AF9 | P42568 | AlphaScreen, biotin-AF4 peptide binding to FLAG-AF9 | inhibition, % at 10 µM | actives 0.47% (n = 350,000);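 active = every replicate reaching a set inhibition limit, whatever the replicate mean, cut at about 25% in these data; inconclusive = mean inhibition reaches that limit but some replicates miss it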;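 note: 0% = plate neutral control median and 100% = total signal loss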
RAD52 anneal inh = RAD52 (human) annealing inhibition. inhibition, % at 18.7 µM. recombinant RAD52 DNA annealing, FRET fluorescence. AID 651710. actives 0.46% (n = 360,000). P43351;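 active = every replicate showing at least 50% inhibition; inconclusive = mean inhibition at least 50% but not in every replicate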
Target sequence (P43351 whole entry, looked up): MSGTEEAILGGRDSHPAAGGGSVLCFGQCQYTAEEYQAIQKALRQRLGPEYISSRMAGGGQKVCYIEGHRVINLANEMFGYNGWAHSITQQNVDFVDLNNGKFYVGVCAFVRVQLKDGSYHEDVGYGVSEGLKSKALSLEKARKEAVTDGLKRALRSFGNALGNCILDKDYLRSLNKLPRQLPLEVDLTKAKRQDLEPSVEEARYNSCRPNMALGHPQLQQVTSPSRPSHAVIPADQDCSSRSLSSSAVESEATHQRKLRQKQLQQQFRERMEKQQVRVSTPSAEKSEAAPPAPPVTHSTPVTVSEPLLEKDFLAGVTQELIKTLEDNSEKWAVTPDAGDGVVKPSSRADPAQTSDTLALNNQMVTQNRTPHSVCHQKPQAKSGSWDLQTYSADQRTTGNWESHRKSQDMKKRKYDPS
GSIS activator = GLuc luminescence reporter in INS-1E cells, primary screen for activators of glucose-dependent secretion of insulin; INS-1E GLuc reporter insulin secretion, 2-3 h; activation, % at 16.6 µM; actives 0.61% (n = 370,000); AID 743287;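 active = lowest replicate activation of at least 40%, so every replicate reaches that level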;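 note: 0% = median of neutral control wells and 100% = median of IBMX positive control wells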
S100A4 inh HTS = blocks human S100A4 binding to myosin IIA peptide; P26447; S100A4/TAMRA-MyoIIA peptide fluorescence polarization; inhibition, % at 10.7 µM; actives 0.14% (n = 360,000);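 active = mean inhibition of at least 70% across replicates, with every replicate also reaching that level; inconclusive = mean inhibition reaches 70% but some replicates fall short; inactive = mean inhibition below 70%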
Target sequence (P26447 whole entry, looked up): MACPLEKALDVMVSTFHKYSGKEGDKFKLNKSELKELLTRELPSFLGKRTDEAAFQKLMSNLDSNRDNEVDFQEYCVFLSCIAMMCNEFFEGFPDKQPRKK
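assay system = human S100A4 monomer with TAMRA-labelled myosin IIA peptide | also added = labelled myosin peptide probe, 5 nM | incubation = 5 min between mix addition and reading | control set = DMSO and TFP controls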
ERAP1 inh = blocks human ERAP1 aminopeptidase activity; Q9NZ08; recombinant ERAP1, Leu-AMC fluorescence, 60 min; inhibition, % at 10.7 µM; actives 0.15% (n = 340,000); AID 652197;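 active = mean replicate inhibition of at least 30%, or all replicates individually reaching that 30% level; inactive = mean below 30% and not every replicate reaching it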;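 note: 0% = neutral control wells and 100% = L-leucinethiol positive control wells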
Alpha interfer = interferes with the AlphaScreen assay signal | shares compounds with MLL AF4-AF9 inh | AlphaScreen interference counter-screen, signal luminescence | AC50, µM (top dose mostly 12 µM), inactives show top-dose activity change, negative = inhibition | actives 45% (n = 530); cut-off not given, nearly all actives have AC50 up to about 14 µM
The depositor's hits bear a star; i = inactive; ? = inconclusive; / = not tested or not shown; ! = repeats disagree. Hits are enriched below; roughly 1.5% of the tested compounds scored in any of these assays.

SMILES	MLL AF4-AF9 inh	RAD52 anneal inh	GSIS activator	S100A4 inh HTS	ERAP1 inh	Alpha interfer
COc1cc(NC(=O)CCn2c(=S)[nH]c3ccccc3c2=O)cc(OC)c1OC	-3.3	-7.1	12.3	0.3	1.9	/
CCCNC(=O)[C@@H]1[C@@H](CO)[C@@H]2Cn3c(ccc(-c4ccccc4)c3=O)[C@@H]2N1CC1CC1	-0.4	-5.6	-1.9	1.0	0.0	/
CC(C)(C)C1=CC(=Nc2ccccc2N)C=C(C(C)(C)C)C1=O	73.3*	-13.6	3.4	-6.3	3.0	2.67µM*
CC1Oc2ccccc2N(CC(=O)N2CCCc3ccccc32)C1=O (stereo not given)	5.9	-20.0	12.2	-2.5	-3.4	/
COc1ccc(Cc2c(-c3ccc(C)cc3)nc3c(C)cc(Br)cn23)c(C)c1	-2.4	-75.4	-15.4	-3.6	/	/
O=C(C[C@@H]1CC[C@@H]2[C@H](COC[C@@H](O)CN2Cc2ccc(Oc3ccccc3)cc2)O1)N1CCCCC1	2.7	18.0	-11.4	4.3	0.7	/
Cc1ccc2nc(-c3ccccn3)c(NC3CCCC3)n2c1	32.1*	3.4	-3.4	-2.3	0.5	-20.8%
Nc1ccc(N)c(C(=O)O)c1	26.7*	/	/	23.9	/	-8.0%
CCCNC(=O)Nc1ccc2c(c1)C(=O)N(C)C[C@H](OC)[C@@H](C)CN(Cc1ccc(-c3ccccn3)cc1)[C@@H](C)CO2	/	/	-39.2	/	/	/
Cn1c(=O)cc2c3c(c(N4CCCCC4)ccc31)C(=O)c1ccccc1-2	54.3*	-58.9	-3.5	103.4*	-1.0	10.3µM*
C[C@@H]1CN([C@H](C)CO)C(=O)c2cc(NC(=O)Cc3ccccc3)ccc2O[C@@H](C)CCCCO[C@H]1CN(C)Cc1ccc2c(c1)OCO2	/	/	-14.0	/	/	/
C[C@@H]1CCCCO[C@@H](CN(C)Cc2ccc3c(c2)OCO3)[C@@H](C)CN([C@H](C)CO)C(=O)c2cc(N(C)C)ccc2O1	15.4	7.8	-10.4	-2.0	5.8	/
Cc1cc2oc3cc(NCCC4CCCN4C)ccc3c(=O)c2cc1C (stereo not given)	0.2	-261.0	/	-12.0	-156.8	/
COc1ccc(CN2CC3(C2)CN(Cc2ccc4c(c2)OCO4)[C@H](CO)c2[nH]c4cc(OC)ccc4c23)cc1	35.7*	/	-9.0	/	/	-28.2%
CN(C)c1ccc(N=Nc2ccccc2Br)cc1	35.0*	-14.4	-10.1	-3.3	-4.3	11.6µM*
COCCN=c1scc(-c2ccco2)n1/N=C/c1ccc(O)c(O)c1O	32.9*	-9.2	0.6	-8.3	3.5	-6.1%
Cc1cc2c(cc1C)N[C@]1(C[C@H]3CCCC(=O)N4CC[C@@H](C1)[C@@H]34)C(=NC(C)(C)CC(C)(C)C)N2	49.9*	-0.7	/	5.2	-0.9	-24.1%
CCN(CC)CCOc1ccc(/C(=C(/Cl)c2ccccc2)c2ccccc2)cc1	30.9*!	41.5	14.3	16.0	-1.9	-22.0%
C[C@@H](NC(=O)C[C@@H]1C[C@@H]2c3cc(NC(=O)NC4CCCC4)ccc3O[C@@H]2[C@H](CO)O1)c1ccccc1	/	/	5.7	/	/	/
Nc1ccccc1NC1CCCCC1	32.6*	34.5	-6.5	-33.4	-0.3	9.99µM*
C[C@H](CO)N1C[C@H](C)[C@H](CN(C)Cc2ccc(C(=O)Nc3ccccc3N)cc2)Oc2c(NC(=O)C3CCOCC3)cccc2C1=O	3.0	2.7	9.1	4.4	-3.5	/
Cc1cccc(N=NC(=S)NNc2cccc(C)c2)c1	35.6*	6.7	-1.8	-0.1	3.7	1.02µM*
O=C1CCC[C@@H]2C[C@@]3(C[C@@H]4CCN1[C@H]24)Nc1cc(Cl)ccc1NC3=NC1CCCCC1	6.3	-1.2	/	6.8	-4.5	/
CC(=O)Nc1cccc2c1O[C@H](CN(C)C(=O)NC(C)C)[C@@H](C)CN(C)C2=O	/	/	4.1	/	/	/
Oc1cc(-c2ccncc2)cc2cccnc12	28.8*	-18.9	-3.0	-2.4	-6.3	9.1µM*
SMILES	MLL AF4-AF9 inh	RAD52 anneal inh	GSIS activator	S100A4 inh HTS	ERAP1 inh	Alpha interfer
CN(C)CCNc1nc2sc3c(c2c(=O)n1CCc1ccccc1)CCCCC3	31.3*	23.9	/	2.0	2.7	-7.5%
CNC(=S)N1N=C(c2ccc(Br)cc2)CC1c1ccc(N(C)C)cc1 (stereo not given)	26.8*	-96.6	-2.9	-1.0	0.5	-29.5%
CCOc1ccc(NC(=S)N(CCN2CCOCC2)Cc2ccc3c(c2)CCCN3CC)cc1	39.3*	7.3	-25.5	-13.3	0.5	-27.9%
CCOC(=O)c1cc2sccc2n1CC(=O)Nc1ccc(OC)cc1OC	-46.5	-2.1	-12.7	-5.0	-1.3	/
CC(C)CC#Cc1cnc2c(c1)C(=O)N([C@H](C)CO)C[C@H](C)[C@H](CN(C)C(=O)c1cccnc1)O2	-1.9	4.7	5.4	-5.9	0.0	/
COc1ccccc1C#Cc1ccc2c(c1)[C@H]1[C@H](CCN1C(=O)c1ccncc1)[C@@H](CO)N2	50.9*	87.2*	-15.4	3.4	-0.2	7.95µM*
Cc1ccc2c(c1)c1c3n2CCCN(Cc2ccccc2)C3CCC1 (stereo not given)	31.8*	-5.7	-0.1	-12.8	-0.2	-10.8%
C[C@H]1CN([C@@H](C)CO)C(=O)c2cc(NS(=O)(=O)c3ccc(Cl)cc3)ccc2O[C@H]1CN(C)S(=O)(=O)c1ccc(F)cc1	-2.6	-6.4	-4.6	1.9	1.3	/
CCN1CCCc2cc(CN(CCN3CCOCC3)C(=S)Nc3ccc(OC)cc3)ccc21	6.9	2.9	-2.3	-13.6	/	/
CN(C)c1cccc2c1C(=O)c1ccccc1C2=O	42.7*	8.8	16.0	-3.4	0.8	13.2µM*
CNC[C@H](Cc1ccccc1)NC[C@@H](Cc1cccc2ccccc12)NCCc1ccc(C)cc1	44.6*	39.2	2.0	-1.1	/	-23.7%
COc1ccccc1CCN=C(N)NS(=O)(=O)c1ccc(F)cc1	1.7	-0.7	15.5	1.7	0.3	/
C[C@@H]1ON(C)[C@H]2C[C@H]3c4[nH]c5ccc(-c6ccc7c(c6)OCO7)cc5c4CCN3C[C@@H]12	30.7*	-4.8	-3.8	-8.1	23.8	-15.0%
CCN(C(=O)COC(=O)c1cccnc1SC)C1CCS(=O)(=O)C1 (stereo not given)	/	-3.4	11.5	-2.0	1.1	/
C[C@H](CO)N1C[C@H](C)[C@H](CN(C)C(=O)c2ccncc2)OCCCC[C@H](C)Oc2ccc(NS(=O)(=O)c3ccc(F)cc3)cc2C1=O	-1.5	3.0	6.2	-26.1	1.9	/
O=C(O)CCCNc1cc(N2CCN(C(=O)c3ccco3)CC2)c2noc3c2c1C(=O)c1ccccc1-3	37.1*	i	-5.2	-53.2	9.5	-20.5%
CCN(CC)c1ccc(N=Cc2ccc([N+](=O)[O-])o2)cc1	45.8*	-8.9	/	-3.9	1.6	-24.8%
COc1cccc(C2=NOC(C(=O)NC(C)(C)C)C2)c1 (stereo not given)	/	/	6.8	/	/	/
NC(=O)[C@H]1[C@@H]2C(=O)O[C@@H](c3ccccc3)[C@@H](c3ccccc3)N2[C@@H](c2ccc(O)cc2)[C@]12C(=O)Nc1ccc(C#CC3(O)CCCCCC3)cc12	2.0	19.3	/	2.3	0.9	/
C[C@H](CO)N1C[C@H](C)[C@@H](CN(C)S(=O)(=O)c2ccc(Cl)cc2)OCCCC[C@H](C)Oc2ccc(NC(=O)NC3CCCCC3)cc2C1=O	-0.3	9.8	-3.9	4.2	0.3	/

Screening data from PubChem BioAssay.
